{
  "source": "paper PMC12082725",
  "about": "(Journal of Enzyme Inhibition and Medicinal Chemistry, 2025)",
  "key": {"[1]": {"biological_target": "RNA-induced LLPS of the NP (Severe acute respiratory syndrome coronavirus 2, UniProt P0DTC9)", "format": "biochemical, SARS-CoV-2"}, "[2]": {"biological_target": "SARS-CoV-2 NP-RNA interaction (Severe acute respiratory syndrome coronavirus 2, UniProt P0DTC9)", "experiment": "biochemical", "format": "biochemical", "conditions": "for inhibition rate of the NP-RNA interaction: compound at 50 μM"}, "[3]": {"biological_target": "SARS-CoV-2 NP (Severe acute respiratory syndrome coronavirus 2, UniProt P0DTC9)", "experiment": "BLI binding of compounds to full-length NP", "method_in_brief": "(§1)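 Target was recombinant E. coli-expressed SARS-CoV-2 NP, either CTD or full-length (1–419). Protein at 0.39 mg/ml was biotinylated for 30 min at RT, then loaded at 100 μg/ml onto streptavidin sensors for 20 min. After a 60 s baseline, increasing test compound concentrations gave 120 s association and 300 s dissociation. Run in PBS/0.01% Tween-20 at 30 °C; double-reference subtracted; KD from a global 1:1 Langmuir fit.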"}, "[4]": {"biological_target": "SARS-CoV-2 NP CTD (Severe acute respiratory syndrome coronavirus 2, UniProt P0DTC9)", "experiment": "BLI binding of compounds to NP CTD", "method_in_brief": "as §1"}, "[5]": {"biological_target": "SARS-CoV-2 NP NTD (Severe acute respiratory syndrome coronavirus 2, UniProt P0DTC9)", "experiment": "BLI binding of compounds to NP NTD", "conditions": "NP NTD (residues 44 to 174)"}, "[6]": {"biological_target": "NP NTD", "conditions": "read-out: Kd, NP NTD; via bio-layer interferometry assay; ref [28]; cited from earlier work"}},
  "note": "Where two headings read alike, the source gives them in different places.",
  "data": [
    {"smiles": "O=C(O)c1cc(O)c2c(c1)[C@H]([C@H]1c3cc(C(=O)O)cc(O)c3C(=O)c3c(O[C@@H]4O[C@H](CO)[C@@H](O)[C@H](O)[C@H]4O)cccc31)c1cccc(O[C@@H]3O[C@H](CO)[C@@H](O)[C@H](O)[C@H]3O)c1C2=O", "note": "[sennoside A]", "values": [
      {"measurement": "inhibition of RNA-induced LLPS of the NP", "setting": "[1]", "result": "relatively weaker activity"},
      {"measurement": "IC50", "setting": "[2]", "result": "3170 ± 390", "unit": "nM"},
      {"measurement": "inhibition rate of the NP-RNA interaction", "setting": "[2]; HTRF", "result": "exceeding 98%"},
      {"measurement": "Kd", "setting": "[3]", "result": "962 ± 19", "unit": "nM"},
      {"measurement": "Kd", "setting": "[4]", "result": "1820 ± 30", "unit": "nM"},
      {"measurement": "binding to NP NTD", "setting": "[5]", "result": "neither sennoside A nor sennoside B bound"}
    ]},
    {"smiles": "CC(C)[N+]1(C)[C@@H]2CC[C@H]1C[C@@H](OC(=O)C(CO)c1ccccc1)C2", "note": "(some centres unmarked) [ipratropium bromide]", "values": [
      {"measurement": "inhibitory effect on NP-RNA interaction (in words)", "setting": "[2]; HTRF, 50 μM", "result": "neither compound affected"}
    ]},
    {"smiles": "COc1ccc(CC(C)NCC(O)c2ccc(O)c(NC=O)c2)cc1", "note": "(centres unmarked) [formoterol]", "values": [
      {"measurement": "inhibitory effect on NP-RNA interaction (in words)", "setting": "[2]; HTRF, 50 μM", "result": "neither compound affected"}
    ]},
    {"smiles": "COc1ccc2cc([C@H](C)C(=O)O)ccc2c1", "note": "[naproxen]", "values": [
      {"measurement": "inhibitory effect on NP-RNA interaction (in words)", "setting": "[2]", "result": "did not inhibit"}
    ]},
    {"smiles": "CCOC(=O)c1c(CSc2ccccc2)n(C)c2cc(Br)c(O)c(CN(C)C)c12", "note": "[umifenovir]", "values": [
      {"measurement": "inhibitory effect on NP-RNA interaction (in words)", "setting": "[2]; HTRF, 50 μM", "result": "no inhibitory effect"}
    ]},
    {"smiles": "Cc1ccc(C(=O)Nc2ccc(S(=O)(=O)O)c3cc(S(=O)(=O)O)cc(S(=O)(=O)O)c23)cc1NC(=O)c1cccc(NC(=O)Nc2cccc(C(=O)Nc3cc(C(=O)Nc4ccc(S(=O)(=O)O)c5cc(S(=O)(=O)O)cc(S(=O)(=O)O)c45)ccc3C)c2)c1", "note": "[suramin]", "values": [
      {"measurement": "Kd", "setting": "[6]", "result": 2740, "unit": "nM"}
    ]},
    {"smiles": "O=C(O)c1cc(O)c2c(c1)[C@@H]([C@H]1c3cc(C(=O)O)cc(O)c3C(=O)c3c(O[C@@H]4O[C@H](CO)[C@@H](O)[C@H](O)[C@H]4O)cccc31)c1cccc(O[C@@H]3O[C@H](CO)[C@@H](O)[C@H](O)[C@H]3O)c1C2=O", "note": "[sennoside B]", "values": [
      {"measurement": "inhibition of RNA-induced LLPS of the NP", "setting": "[1]", "result": "significantly inhibited"},
      {"measurement": "IC50", "setting": "[2]", "result": "1050 ± 230", "unit": "nM"},
      {"measurement": "inhibition rate of the NP-RNA interaction", "setting": "[2]; HTRF", "result": "exceeding 98%"},
      {"measurement": "Kd", "setting": "[3]", "result": "765 ± 12", "unit": "nM"},
      {"measurement": "Kd", "setting": "[4]", "result": "529 ± 16", "unit": "nM"},
      {"measurement": "binding to NP NTD", "setting": "[5]", "result": "neither sennoside A nor sennoside B bound"}
    ]}
  ]
}
